Source: ChEMBL document CHEMBL1154444, “2,3,5-Substituted tetrahydrofurans: COX-2 inhibitory activities of 5-hydroxymethyl-/carboxyl-2,3-diaryl-tetrahydro-furan-3-ols” (Eur J Med Chem, 2008)

Tests used:
[1] = Selectivity ratio of IC50 for COX1 to IC50 for COX2
Procedure, shortened: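 Ovine COX-1 and COX-2 inhibitor screening kit. Reaction started with arachidonic acid and quenched with 1 M HCl. PGH2 reduced to PGF2α by SnCl2, then quantified by prostaglandin antiserum immunoassay read at 405 nm. Heat-inactivated enzymes (boiling water, 3 min) served as background. Compounds tested in duplicate. Selectivity taken as IC50(COX-1)/IC50(COX-2).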

[2] = Partition coefficient, log P of the compound; type: physicochemical; details: octanol/water
Procedure, shortened: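 Calculated rather than measured, as one of several physico-chemical descriptors used in quantitative structure–activity correlation with COX-2 inhibition.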

[3] = molecular target: Prostaglandin G/H synthase 2 (Ovis aries) (UniProt P79208)
[4] = molecular target: Prostaglandin G/H synthase 1 (Ovis aries) (UniProt P05979)
[5] = molecular target: Prostaglandin G/H synthase 2 (Ovis aries) (UniProt P79208); details: at 1 µM
[6] = molecular target: Prostaglandin G/H synthase 2 (Ovis aries) (UniProt P79208); details: at 10 µM
[7] = molecular target: Prostaglandin G/H synthase 1 (Ovis aries) (UniProt P05979); details: at 1 µM
NCI-H522 = experiment: Anticancer activity against human NCI-H522 cells at 10 uM; type: functional
Procedure, shortened: (§1)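 Tested at NIH in the standard 59-human-tumor-cell-line panel, at five concentrations from 10^-4 to 10^-8 M. Read-out is percent growth inhibition of the named cell line at 10^-5 M.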

PC-3 [8] = experiment: Anticancer activity against human PC3 cells; type: functional
PC-3 [9] = experiment: Anticancer activity against human PC3 cells at 1 uM; type: functional
SN12C = experiment: Anticancer activity against human SN12C cells at 10 uM; type: functional; procedure, shortened: as §1

Chain of Prostaglandin G/H synthase 1 (Ovis aries) (P05979 whole entry, looked up): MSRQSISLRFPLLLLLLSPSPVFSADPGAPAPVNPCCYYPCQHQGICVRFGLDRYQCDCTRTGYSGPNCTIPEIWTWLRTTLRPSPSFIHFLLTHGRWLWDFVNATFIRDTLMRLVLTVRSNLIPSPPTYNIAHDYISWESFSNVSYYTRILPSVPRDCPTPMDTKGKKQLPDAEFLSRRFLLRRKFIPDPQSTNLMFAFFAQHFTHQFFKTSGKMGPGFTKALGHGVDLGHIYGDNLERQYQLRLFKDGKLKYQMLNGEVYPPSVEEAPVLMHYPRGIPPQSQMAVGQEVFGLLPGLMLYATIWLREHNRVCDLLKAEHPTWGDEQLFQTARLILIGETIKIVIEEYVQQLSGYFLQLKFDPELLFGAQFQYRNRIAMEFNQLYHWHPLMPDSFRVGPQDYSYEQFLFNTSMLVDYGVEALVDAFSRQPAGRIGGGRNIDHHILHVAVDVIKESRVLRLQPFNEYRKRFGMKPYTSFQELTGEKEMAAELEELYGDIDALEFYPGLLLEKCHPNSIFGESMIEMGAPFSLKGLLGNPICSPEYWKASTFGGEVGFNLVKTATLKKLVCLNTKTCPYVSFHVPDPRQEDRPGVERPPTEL
Chain of Prostaglandin G/H synthase 2 (Ovis aries) (P79208 whole entry, looked up): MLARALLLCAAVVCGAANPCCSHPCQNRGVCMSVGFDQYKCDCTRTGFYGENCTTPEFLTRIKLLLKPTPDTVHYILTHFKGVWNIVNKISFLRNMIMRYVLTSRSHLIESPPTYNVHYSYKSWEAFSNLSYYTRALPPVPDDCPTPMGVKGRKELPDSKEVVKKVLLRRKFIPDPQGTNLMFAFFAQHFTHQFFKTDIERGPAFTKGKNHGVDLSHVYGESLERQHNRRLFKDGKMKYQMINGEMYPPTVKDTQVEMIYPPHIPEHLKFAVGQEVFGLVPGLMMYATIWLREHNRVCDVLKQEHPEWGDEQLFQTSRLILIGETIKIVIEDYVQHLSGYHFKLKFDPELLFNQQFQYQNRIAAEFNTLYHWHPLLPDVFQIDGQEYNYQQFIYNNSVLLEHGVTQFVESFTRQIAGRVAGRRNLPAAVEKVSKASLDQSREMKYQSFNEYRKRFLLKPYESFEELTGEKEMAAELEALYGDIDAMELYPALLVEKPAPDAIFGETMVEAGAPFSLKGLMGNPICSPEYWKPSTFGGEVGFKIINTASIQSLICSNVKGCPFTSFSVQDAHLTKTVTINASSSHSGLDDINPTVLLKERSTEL

SMILES	Ratio IC50 [1]	logP [2]	IC50 [3]	IC50 [4]	inhibition [5]	inhibition [6]	inhibition [7]	inhibition at 10 µM (NCI-H522)	GI50 (PC-3 [8])	inhibition at 1 µM (PC-3 [9])	inhibition at 10 µM (SN12C)
O=C(O)[C@H]1C[C@](O)(c2ccccc2)[C@@H](c2ccccc2)O1 (relative stereo)	> 10	2.61	< 1 µM	> 10 µM	68%	69%	-1.15%	–	–	–	–
O=C(O)[C@H]1C[C@](O)(c2ccccc2Cl)[C@@H](c2ccccc2Cl)O1 (relative stereo)	> 2.8	3.65	3.5 µM	> 10 µM	37%	82%	34%	72%	–	–	–
OC[C@H]1C[C@](O)(c2ccccc2)[C@@H](c2ccccc2)O1	> 1.96	2.5	5.1 µM	> 10 µM	28%	77%	2.8%	–	–	–	–
O=C(O)[C@H]1C[C@](O)(c2ccc(Cl)cc2)[C@@H](c2ccc(Cl)cc2)O1 (relative stereo)	< 2.6	3.65	3.8 µM	< 10 µM	30%	94%	55%	–	–	–	–
CS(=O)(=O)c1ccc([C@H]2O[C@@H](CO)C[C@]2(O)c2ccc(S(C)(=O)=O)cc2)cc1	< 1.5	0.792	6.5 µM	< 10 µM	40%	57%	55%	–	100 µM	–	–
OC[C@H]1C[C@](O)(c2ccc(F)cc2)[C@@H](c2ccc(F)cc2)O1	> 10	2.78	< 1 µM	> 10 µM	88%	82%	22%	–	95 µM	–	–
OC[C@H]1C[C@](O)(c2ccccc2Cl)[C@@H](c2ccccc2Cl)O1	–	3.54	< 1 µM	< 10 µM	67%	68%	73%	–	22 µM	–	–
Cc1ccc(-c2cc(C(F)(F)F)nn2-c2ccc(S(N)(=O)=O)cc2)cc1 [CELECOXIB]	–	–	–	–	–	–	–	–	47 µM	–	–
COc1ccc([C@H]2O[C@@H](CO)C[C@]2(O)c2ccc(OC)cc2)cc1	> 10	2	< 1 µM	> 10 µM	65%	67%	22%	–	93.3 µM	–	–
CS(=O)(=O)c1ccc(C2=C(c3ccccc3)C(=O)OC2)cc1 [ROFECOXIB]	–	–	–	–	–	–	–	–	–	15%	–
OC[C@H]1C[C@](O)(c2ccc(Cl)cc2)[C@@H](c2ccc(Cl)cc2)O1	< 3.3	3.54	3 µM	< 10 µM	43%	68%	56%	–	19.9 µM	–	–
O=C(O)[C@H]1C[C@](O)(c2ccc(F)cc2)[C@@H](c2ccc(F)cc2)O1 (relative stereo)	> 3.1	2.89	3.2 µM	> 10 µM	37%	90%	30%	–	–	–	60%
